The values below come from ChEMBL document CHEMBL5223075, “Discovery of thienothiazolocarboxamide analogues as novel anti-tubercular agent” (Bioorg Med Chem, 2020).

For data set [1], the system named is Mycobacterium tuberculosis. Description: Antitubercular activity against Mycobacterium tuberculosis H37Rv ATCC 27294 expressing the green fluorescence protein assessed as inhibition of bacterial growth by measuring GFP fluorescence incubated for 5 days by fluorescence based plate reader analysis. The class given is functional, organism-based. The note with it: H37Rv ATCC 27294, 120 h. The procedure, abridged: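 H37Rv-GFP was grown 14 days in 7H9/OADC/Tween/glycerol/hygromycin, washed, and seeded at ~3×10^6 CFU/mL. Compounds were given as 10-point 2-fold series starting at 20 or 1 µM, in 1% DMSO final. Plates ran 5 days at 37°C, 5% CO2, with rifampicin 1 µg/mL as positive control. GFP fluorescence was read and IC50 taken from a 4-parameter sigmoid fit.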

Data set [2] concerns Mycobacterium tuberculosis. Description: Antitubercular activity against Mycobacterium tuberculosis H37Rv ATCC 27294 expressing the green fluorescence protein infected in mouse RAW264.7 cells assessed as inhibition of bacterial growth pre-infected with cell followed by compound addition and measured after 5 days by Hoechst 33342 staining based analysis. The class given is functional, organism-based. The note with it: H37Rv ATCC 27294, RAW264.7, 120 h. The procedure, abridged:
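RAW 264.7 cells, passages 2-9, were infected with washed H37Rv-GFP at MOI 20 for 2 h at 37°C with shaking. Cells were washed and plated at 20,000/well over 2-fold compound dilutions for 5 days. Nuclei were stained with 5 µM Hoechst (final) and 3 fields/well imaged. Four parameters (cell count, bacterial area, area per infected cell, infected-cell ratio) were each fitted by 4-parameter sigmoid, and the IC50s averaged.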

Data set [3] is described as follows: Metabolic stability in human liver microsome assessed as phase I mediated metabolite formation by measuring half-life. The class given is ADME. The settings on record: microsomes. For orientation: Microsomes from liver hold many membrane-bound enzymes, among them those of drug oxidation.
A short description of data set [4]: Solubility of the compound at pH 2.1. Type of data set: physicochemical. The note with it: buffer.
Data set [5] can be described thus: Solubility of the compound at pH 7.4. The class given is physicochemical. The note with it: buffer.
The nature of data set [6]: Metabolic stability in mouse liver microsome assessed as phase I mediated metabolite formation by measuring half-life. The class given is ADME. The settings on record: microsomes.

Converted amounts (≈) assume the structure as drawn.

By IC50 is commonly meant the midpoint of a concentration-inhibition curve. For `NNC(=O)c1ccncc1` [ISONIAZID], the 50% inhibitory concentration (IC50) in data set [1] was found to be 0.4 µM; in data set [2] it was 0.35 µM.

The term solubility denotes how much of the substance goes into solution per volume. Higher therefore signals a readily soluble substance. Take `Cc1nc2cc(NC(=O)c3cc4sc(N(C)CCO)nc4s3)ccc2o1`: the t1/2 is above 60 min in data set [3] and 37.7 min in data set [6]. The values for the solubility in data set [4] and in data set [5] were 20.6 µg/mL (≈ 53 µM) and 4.5 µg/mL (≈ 11.6 µM), respectively. Moreover, the figures for the IC50 in data set [1] and in data set [2] were 0.88 µM and 1.3 µM, respectively.

Regarding `O=C(Nc1ccc(-c2ccc(Cl)cn2)cc1)c1cc2sc(NCCN3CCOCC3)nc2s1`, the results for the solubility in data set [4] and in data set [5] were 43.4 µg/mL (≈ 86.8 µM) and 0.2 µg/mL (≈ 0.4 µM), respectively. Moreover, the results for the IC50 in data set [1] and in data set [2] were 3.2 µM and 0.21 µM, respectively.

Turning to `O=C(Nc1ccc(-c2ccc(F)cc2)nc1)c1cc2sc(NCCN3CCOCC3)nc2s1`, the figures for the solubility in data set [4] and in data set [5] were above 50 µg/mL and 0.57 µg/mL (≈ 1.18 µM), respectively. Also, the IC50 in data set [1] came to 4.6 µM; in data set [2], 0.37 µM.

Turning to `COc1ccc(NC(=O)c2cc3sc(N4CCOCC4)nc3s2)cc1`, the t1/2 is reported as 57.6 min in data set [3] and above 60 min in data set [6]. The IC50 worked out at 1.1 µM in data set [1] and 0.21 µM in data set [2].

Take `Cc1nc2cc(NC(=O)c3cc4sc(N5CC(C)OC(C)C5)nc4s3)ccc2o1` (configuration not stated): the IC50 in data set [1] worked out at 1.1 µM; in data set [2], 0.25 µM.

On to `COc1cc(NC(=O)c2cc3sc(N4CCCCC4)nc3s2)cc(OC)c1`, for which the t1/2 in data set [3] amounted to 24.5 min; in data set [6], 33.6 min. Also, the IC50 in data set [1] and in data set [2] was above 20 µM each time.

For the molecule `COc1ccc(-c2ccc(NC(=O)c3cc4sc(NCCN5CCOCC5)nc4s3)cc2)nc1`, the t1/2 in data set [3] and in data set [6] was below 30 min in each case. Further, the solubility in data set [4] was above 50 µg/mL; in data set [5], 0.2 µg/mL (≈ 0.404 µM). In addition, the results for the 50% inhibitory concentration (IC50) in data set [1] and in data set [2] were 1.35 µM and 0.19 µM, respectively.

For the molecule `Cc1nc2cc(NC(=O)c3cc4sc(NCCN5CCOCC5)nc4s3)ccc2o1`, the t1/2 in data set [3] and in data set [6] was above 60 min each time. Besides, the results for the solubility in data set [4] and in data set [5] were 37.1 µg/mL (≈ 83.6 µM) and 2.1 µg/mL (≈ 4.73 µM), respectively. The figures for the 50% inhibitory concentration (IC50) in data set [1] and in data set [2] were 1.35 µM and 0.47 µM, respectively.

As for `Cc1nc2cc(NC(=O)c3cc4sc(N(C)CCCO)nc4s3)ccc2o1`, the half-inhibitory concentration (IC50) in data set [1] is 1 µM; in data set [2], 0.7 µM.

With `COc1ccc(NC(=O)c2cc3sc(N(C)C)nc3s2)cc1`, the IC50 was 1.6 µM in data set [1] and 0.27 µM in data set [2].

As for `COc1ccc(CNC(=O)c2cc3sc(N4CCCCC4)nc3s2)cc1`, the IC50 in data set [1] and in data set [2] was above 20 µM each time.

Take `COc1ccc(NC(=O)c2cc3sc(N4CCCCC4)nc3s2)cc1`: the 50% inhibitory concentration (IC50) came to 0.83 µM in data set [1] and 0.17 µM in data set [2].

For the molecule `COc1ccc(NC(=O)c2cc3sc(N4CCC(F)(F)CC4)nc3s2)cc1`, the IC50 in data set [1] was 1.1 µM; in data set [2], 0.33 µM.

On to `O=C(Nc1ccc(Cl)cc1)c1cc2sc(N3CCCCC3)nc2s1`, for which the IC50 in data set [1] was 1.1 µM; in data set [2], 0.11 µM.

For the molecule `O=C(Nc1ccc(-c2ccc(F)cc2)cn1)c1cc2sc(NCCN3CCOCC3)nc2s1`, the solubility in data set [4] was found to be 44.2 µg/mL (≈ 91.4 µM); in data set [5], 0.56 µg/mL (≈ 1.16 µM). The IC50 came out at 4.7 µM in data set [1] and 0.36 µM in data set [2].

Consider `COc1ccc(NCc2cc3sc(N4CCCCC4)nc3s2)cc1`, for which the concentration for half-maximal inhibition (IC50) in data set [1] and in data set [2] was above 20 µM each time.

Consider `CO[C@H]1/C=C/O[C@@]2(C)Oc3c(C)c(O)c4c(O)c(c(/C=N/N5CCN(C)CC5)c(O)c4c3C2=O)NC(=O)/C(C)=C\C=C\[C@H](C)[C@H](O)[C@@H](C)[C@@H](O)[C@@H](C)[C@H](OC(C)=O)[C@@H]1C` [RIFAMPIN], for which the half-inhibitory concentration (IC50) in data set [1] is 0.01 µM; in data set [2] it was 0.06 µM.

Turning to `Cc1nc2cc(NC(=O)c3cc4sc(N5CCC(O)CC5)nc4s3)ccc2o1`, the t1/2 in data set [3] and in data set [6] was above 60 min throughout. For the same molecule, the solubility came out at 9.7 µg/mL (≈ 23.4 µM) in data set [4] and 2.4 µg/mL (≈ 5.79 µM) in data set [5]. Also, the IC50 worked out at 0.64 µM in data set [1] and 0.46 µM in data set [2].

Regarding `COc1ccc(N(C)C(=O)c2cc3sc(N4CCCCC4)nc3s2)cc1`, the half-maximal inhibitory concentration (IC50) in data set [1] and in data set [2] was above 20 µM in each case.

Consider `COc1ccc(C(=O)Nc2cc3sc(N4CCCCC4)nc3s2)cc1`, for which the half-inhibitory concentration (IC50) in data set [1] and in data set [2] was above 20 µM each time.

For `COc1ccc(NC(=O)c2cc3sc(N4CCN(C)CC4)nc3s2)cc1`, the half-maximal inhibitory concentration (IC50) in data set [1] was 1.3 µM; in data set [2] it was 0.11 µM.

As to `COc1ccc(NC(=O)c2cc3sc(N4CCNCC4)nc3s2)cc1`, the 50% inhibitory concentration (IC50) in data set [1] stood at 13.7 µM; in data set [2], 2.1 µM.

Regarding `O=C(Nc1ccc(-c2ccc(C(F)(F)F)cn2)cc1)c1cc2sc(NCCN3CCOCC3)nc2s1`, the values for the solubility in data set [4] and in data set [5] were 44.3 µg/mL (≈ 83 µM) and 9.8 µg/mL (≈ 18.4 µM), respectively. The half-inhibitory concentration (IC50) worked out at 4.5 µM in data set [1] and 0.21 µM in data set [2].

With `O=C(Nc1ccc(O)cc1)c1cc2sc(N3CCCCC3)nc2s1`, the 50% inhibitory concentration (IC50) turned out to be 4.8 µM in data set [1] and 2.75 µM in data set [2].

For the molecule `Cc1ccc(-c2ccc(NC(=O)c3cc4sc(NCCN5CCOCC5)nc4s3)cc2)nc1`, the figures for the t1/2 in data set [3] and in data set [6] were 20.9 min and 27.1 min, respectively. Moreover, the solubility in data set [4] came out at 52.3 µg/mL (≈ 109 µM); in data set [5], 1.3 µg/mL (≈ 2.71 µM). Also, the concentration for half-maximal inhibition (IC50) in data set [1] was 1.35 µM; in data set [2], 0.31 µM.

Turning to `O=C(Nc1ccc(-c2ccc(F)nc2)cc1)c1cc2sc(NCCN3CCOCC3)nc2s1`, the t1/2 in data set [3] is on record as 25.1 min; in data set [6], 45.6 min. Besides, the solubility in data set [4] came to 1.5 µg/mL (≈ 3.1 µM); in data set [5], 1.1 µg/mL (≈ 2.27 µM). The IC50 is 0.61 µM in data set [1] and 0.1 µM in data set [2].

Regarding `Cc1nc2cc(NC(=O)c3cc4sc(N5CCC(CO)CC5)nc4s3)ccc2o1`, the figures for the half-inhibitory concentration (IC50) in data set [1] and in data set [2] were 0.5 µM and 0.23 µM, respectively.
